From ChEMBL document CHEMBL1136302, “Modified 3-alkyl-1,8-dibenzylxanthines as GTP-competitive inhibitors of phosphoenolpyruvate carboxykinase” (Bioorg Med Chem Lett, 2003) come the findings set out here.

Test [1] can be described thus: Inhibitory activity against human cytosolic phosphoenolpyruvate carboxykinase (PEPCK) enzyme at a concentration of 25 uM. The method in brief: (§1)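 The same coupled GST-PEPCK assay was run in 30 mM potassium phosphate pH 7.6 at room temperature. It used 0.3 mM each of GTP and OAA, plus Mg2+/Mn2+, ADP, NADH and BSA, with pyruvate kinase and lactate dehydrogenase coupling. Rate was read at 340 over 20 min. Percent inhibition is given at the highest concentration tested, as the duplicate average.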

Test [2] is described as follows: Inhibitory activity against human cytosolic phosphoenolpyruvate carboxykinase (PEPCK) enzyme. In outline:
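Recombinant human cytosolic GST-PEPCK at room temperature in 30 mM potassium phosphate pH 7.6 with 0.3 mM GTP, 0.3 mM OAA, 3 mM MgCl2, 0.075 mM MnCl2, 1 mM DTT, 0.2 mM ADP, 1 mM NADH and 1 mg/mL BSA. Coupled to pyruvate kinase and lactate dehydrogenase (0.9 U/mL each). Absorbance change at 340 read over 20 min. Eight concentrations in duplicate, averaged; IC50 derived.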

Test [3] can be described thus: Inhibitory activity against human cytosolic phosphoenolpyruvate carboxykinase (PEPCK) enzyme at a concentration of 500 uM. In outline:
as §1

One may read the inhibition as how much of the control response was suppressed. In test [1], `CCCCn1c(=O)n(Cc2cccc(F)c2)c(=O)c2[nH]c(Cc3ccc(NC(C)=O)cc3)nc21` had an inhibition of 46%.

What is called IC50 is the concentration that inhibits the measured activity by half. `CCCCn1c(=O)n(Cc2ccccc2F)c(=O)c2[nH]c(Cc3ccc(NC(C)=O)cc3)nc21` yielded an IC50 in test [2] of 2.11 µM.

The compound `CCCCn1c(=O)n(CCOC)c(=O)c2[nH]c(Cc3ccc(NC(C)=O)cc3)nc21` gave an inhibition in test [1] of 36%.

The compound `C=CCn1c(=O)c2[nH]c(Cc3ccccc3)nc2n(CCCC)c1=O` registered an inhibition in test [1] of 29%.

`C=CCn1c(=O)c2[nH]c(-c3ccc(NC(C)=O)cc3)nc2n(CCCC)c1=O`: in test [3], the inhibition stood at 1.7%.

`CCCCn1c(=O)n(Cc2ccccc2)c(=O)c2[nH]c(Cc3ccc(NC(C)=O)cc3)nc21` yielded an IC50 in test [2] of 8.15 µM.

For the compound `C=CCn1c(=O)c2c(nc(C)n2CC)n(CCCC)c1=O`, in test [3], the inhibition worked out at 34%.

In test [3], `C=CCn1c(=O)c2[nH]cnc2n(CCCC)c1=O` showed an inhibition of 39%.

With `C=CCn1c(=O)c2[nH]c(Cc3ccc(N)cc3)nc2n(CCCC)c1=O`, the IC50 in test [2] is 37 µM.

`C=CCn1c(=O)c2[nH]c(C)nc2n(CCCC)c1=O`: the IC50 in test [2] amounted to 225 µM.

With `C=CCn1c(=O)c2[nH]c(CC)nc2n(CCCC)c1=O`, the IC50 in test [2] came to 100 µM.

Consider `CCCCn1c(=O)n(CCC)c(=O)c2[nH]c(C)nc21`, for which 375 µM corresponded to half-maximal inhibition in test [2] (IC50).
